Results taken from ChEMBL document CHEMBL4270555, “Synthesis and biological evaluation of magnolol derivatives as melatonergic receptor agonists with potential use in depression” (Eur J Med Chem, 2018).
Calls of active or inactive are those of the source. No cut-off for these calls is given here.

Assays:
[1] = Drug metabolism in Sprague-Dawley rat urine assessed as 5,5'-bis(1-hydroxyallyl)biphenyl-2,2'-diol formation at 100 mg/kg, po by UPLC-IT-TOF-MS analysis; format: ADME, organism-based; conditions: in vivo
Procedure, shortened: (§1)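 Male/unspecified SD rats (n = 6) housed individually in metabolic cages, dosed orally at 100.0 mg/kg; controls given 0.5% CMC-Na orally. Plasma, urine and faeces collected. LC-IT-TOF-MS on C18 column at 30 °C, formic acid (0.05%) water/acetonitrile gradient 5–100% B over 18 min, 0.2 mL/min; positive and negative ion modes with automatic MS/MS.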

[2] = Drug metabolism in Sprague-Dawley rat urine assessed as (2S,3S,4S,5R,6S)-6-(5-acryloyl-2'-hydroxy-5'-(1-hydroxyallyl)biphenyl-2-yloxy)-3,4,5-trihydroxytetrahydro-2H-pyran-2-carboxylic acid formation at 100 mg/kg, po by UPLC-IT-TOF-MS analysis; format: ADME, organism-based; conditions: in vivo; procedure, shortened: as §1
[3] = Drug metabolism in Sprague-Dawley rat plasma assessed as (2S,3S,4S,5R,6S)-6-(5,5'-diallyl-2'-methoxybiphenyl-2-yloxy)-3,4,5-trihydroxytetrahydro-2H-pyran-2-carboxylic acid formation at 100 mg/kg, po by UPLC-IT-TOF-MS analysis; format: ADME, organism-based; conditions: in vivo
Procedure, shortened: (§2)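 Rats (n = 6) housed in metabolic cages received 100.0 mg/kg orally; controls received 0.5% CMC-Na. Plasma, urine and faeces were collected and analyzed by LC-IT-TOF-MS on a C18 column at 30 °C. Gradient 5–100% acetonitrile with 0.05% formic acid over 18 min at 0.2 mL/min; positive and negative ion MS/MS.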

[4] = Drug metabolism in Sprague-Dawley rat feces assessed as 2'-hydroxy-5'-(1-hydroxyallyl)-5-propylbiphenyl-2-yl hydrogen sulfate formation at 100 mg/kg, po by UPLC-IT-TOF-MS analysis; format: ADME, organism-based; conditions: in vivo; procedure, shortened: as §2
[5] = Drug metabolism in Sprague-Dawley rat plasma assessed as (2R,2'R,3S,3'S,4S,4'S,5R,5'R,6S,6'S)-6,6'-(5,5'-diallylbiphenyl-2,2'-diyl)bis(oxy)bis(2-(hydroxymethyl)tetrahydro-2H-pyran-3,4,5-triol) formation at 100 mg/kg, po by UPLC-IT-TOF-MS analysis; format: ADME, organism-based; conditions: in vivo; procedure, shortened: as §2
[6] = Drug metabolism in Sprague-Dawley rat plasma assessed as 5'-(1-hydroxyallyl)-5-(1-hydroxypropyl)-2'-((2S,3R,4S,5S,6R)-3,4,5-trihydroxy-6-(hydroxymethyl)tetrahydro-2H-pyran-2-yloxy)biphenyl-2-yl hydrogen sulfate formation at 100 mg/kg, po by UPLC-IT-TOF-MS analysis; format: ADME, organism-based; conditions: in vivo; procedure, shortened: as §2
[7] = tested on: Rattus norvegicus; assay: Toxicity in Sprague-Dawley rat assessed as change in gastrointestinal effects at 2000 mg/kg, po measured continuously for first 4 hrs followed by measured every hour for next 24 hrs and at 6 hrs intervals for following 48 hrs post dose; format: organism-based; conditions: in vivo
Procedure, shortened: (§3)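 Followed OECD 425 in adult SD rats (180–220 g), three groups of six. Vehicle control received 0.5% CMC-Na orally; separate male and female groups received 2000 mg/kg orally. Endpoints observed: behaviour, breathing, cutaneous effects, sensory nervous system responses, gastrointestinal effects and deaths.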

[8] = Drug metabolism in Sprague-Dawley rat feces assessed as 5,5'-diallyl-2'-hydroxybiphenyl-2-yl hydrogen sulfate formation at 100 mg/kg, po by UPLC-IT-TOF-MS analysis; format: ADME, organism-based; conditions: in vivo; procedure, shortened: as §2
[9] = tested on: Mus musculus; assay: Decrease in dopamine level in Kunming mouse thalamus at 40 mg/kg, po treated for 7 days by HPLC-ECD analysis; format: functional, organism-based
Procedure, shortened: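 Male Kunming mice received vehicle or 40 mg/kg for 7 days, then were killed by cervical dislocation and the brain regions dissected on ice. Tissue was homogenized in ice-cold 0.2 M perchloric acid with 0.1 mM EDTA and centrifuged at 15,000 rpm, 20 min, 4 °C. Supernatant was analyzed by HPLC-ECD (+0.50 V; phosphate/octanesulfonate mobile phase, pH 3.0). Results in ng/g, mean ± SEM.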

[10] = Drug metabolism in Sprague-Dawley rat feces assessed as (2S,3S,4S,5R,6S)-3,4,5-trihydroxy-6-(5-(1-hydroxyallyl)-5'-(2-hydroxypropyl)-2'-methoxybiphenyl-2-yloxy)tetrahydro-2H-pyran-2-carboxylic acid formation at 100 mg/kg, po by UPLC-IT-TOF-MS analysis; format: ADME, organism-based; conditions: in vivo; procedure, shortened: as §2
[11] = tested on: Rattus norvegicus; assay: Toxicity in Sprague-Dawley rat assessed as death at 2000 mg/kg, po measured continuously for first 4 hrs followed by measured every hour for next 24 hrs and at 6 hrs intervals for following 48 hrs post dose; format: organism-based; conditions: in vivo; procedure, shortened: as §3
[12] = Drug metabolism in Sprague-Dawley rat feces assessed as (2S,3R,4S,5S,6R)-2-(5,5'-diallyl-2'-methoxybiphenyl-2-yloxy)-6-(hydroxymethyl)tetrahydro-2H-pyran-3,4,5-triol formation at 100 mg/kg, po by UPLC-IT-TOF-MS analysis; format: ADME, organism-based; conditions: in vivo; procedure, shortened: as §2
[13] = tested on: Mus musculus; assay: Increase in 5-hydroxyindole-3-acetic acid level in Kunming mouse hypothalamus at 40 mg/kg, po treated for 7 days by HPLC-ECD analysis; format: functional, organism-based
Procedure, shortened: (§4)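 Male Kunming mice (18–20 g) given vehicle or 40 mg/kg for 7 days, then killed by cervical dislocation. Frontal cortex, hippocampus, striatum, hypothalamus and thalamus dissected on ice, homogenized in ice-cold 0.2 M perchloric acid with 0.1 mM EDTA, centrifuged 15,000 rpm, 20 min, 4 °C. Supernatant analysed by HPLC-ECD at +0.50 V; phosphate/octanesulfonate mobile phase pH 3.0 with 12% methanol. Levels in ng/g, mean ± SEM.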

[14] = Drug metabolism in Sprague-Dawley rat urine assessed as (2S,3R,4S,5S,6R)-2-(5,5'-diallyl-2'-methoxybiphenyl-2-yloxy)-6-(hydroxymethyl)tetrahydro-2H-pyran-3,4,5-triol formation at 100 mg/kg, po by UPLC-IT-TOF-MS analysis; format: ADME, organism-based; conditions: in vivo; procedure, shortened: as §1
[15] = tested on: Mus musculus; assay: Increase in norepinephrine level in Kunming mouse hypothalamus at 40 mg/kg, po treated for 7 days by HPLC-ECD analysis; format: functional, organism-based; procedure, shortened: as §4
[16] = Drug metabolism in Sprague-Dawley rat urine assessed as 5'-acryloyl-2'-hydroxy-5-propionylbiphenyl-2-yl hydrogen sulfate formation at 100 mg/kg, po by UPLC-IT-TOF-MS analysis; format: ADME, organism-based; conditions: in vivo; procedure, shortened: as §1
[17] = tested on: Mus musculus; assay: Increase in 5-hydroxyindole-3-acetic acid level in Kunming mouse hippocampus at 40 mg/kg, po treated for 7 days by HPLC-ECD analysis; format: functional, organism-based; procedure, shortened: as §4
[18] = tested on: Mus musculus; assay: Increase in ratio of 5-hydroxyindole-3-acetic acid to 5-hydroxytryptamine level in Kunming mouse frontal cortex at 40 mg/kg, po treated for 7 days by HPLC-ECD analysis; format: functional, organism-based; procedure, shortened: as §4
[19] = Drug metabolism in Sprague-Dawley rat urine assessed as 5'-(1-hydroxyallyl)-5-(1-hydroxypropyl)-2'-((2S,3R,4S,5S,6R)-3,4,5-trihydroxy-6-(hydroxymethyl)tetrahydro-2H-pyran-2-yloxy)biphenyl-2-yl hydrogen sulfate formation at 100 mg/kg, po by UPLC-IT-TOF-MS analysis; format: ADME, organism-based; conditions: in vivo; procedure, shortened: as §1
[20] = tested on: Mus musculus; assay: Increase in norepinephrine level in Kunming mouse thalamus at 40 mg/kg, po treated for 7 days by HPLC-ECD analysis; format: functional, organism-based; procedure, shortened: as §4
[21] = tested on: Rattus norvegicus; assay: Toxicity in Sprague-Dawley rat assessed as change in sensory nervous system responses at 2000 mg/kg, po measured continuously for first 4 hrs followed by measured every hour for next 24 hrs and at 6 hrs intervals for following 48 hrs post dose; format: organism-based; conditions: in vivo; procedure, shortened: as §3

## C=CCc1ccc(O)c(-c2cc(CC=C)ccc2O[C@@H]2O[C@H](CO)[C@@H](O)[C@H](O)[C@H]2O)c1
[1]
  Drug metabolism: Metabolite_Detected
[2]
  Drug metabolism: Metabolite_Detected
[3]
  Drug metabolism: Metabolite_Notdetected
[4]
  Drug metabolism: Metabolite_Detected
[5]
  Drug metabolism: Metabolite_Notdetected
[6]
  Drug metabolism: Metabolite_Notdetected
[7]
  Activity: Non-Toxic
[8]
  Drug metabolism: Metabolite_Detected
[9]
  Activity: Active
[10]
  Drug metabolism: Metabolite_Notdetected
[11]
  Activity: Non-Toxic
[12]
  Drug metabolism: Metabolite_Detected
[13]
  Activity: Active
[14]
  Drug metabolism: Metabolite_Detected
[15]
  Activity: Active
[16]
  Drug metabolism: Metabolite_Detected
[17]
  Activity: Active
[18]
  Activity: Active
[19]
  Drug metabolism: Metabolite_Detected
[20]
  Activity: Active
[21]
  Activity: Non-Toxic
